Assay [1] concerns MRC5. The experiment in a line: Antiviral activity determined by plaque reduction assay of HCMV (AD-169) in MRC-5 cells. The settings on record: Homo sapiens, read-out: ID50 (the source's name). In kind it is functional. In a few lines:
(§1)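 Plaque reduction assay: HSV strains in Vero cells and HCMV in MRC-5 cells. ID50 is the dose giving a 50% fall in plaque numbers relative to untreated controls.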
(In general: Plaques are areas of infected cells; plaque reduction assays count them against a control.)

In assay [2] the test system is Vero. The experiment in a line: Antiviral activity determined by plaque reduction assay of HSV-2 (G) in vero cells. In kind it is functional. The settings on record: Chlorocebus sabaeus, read-out: ID50 (the source's name). In outline: as §1
The subject of assay [3] is Vero. As to the kind of experiment: Anticellular activity was determined by cell proliferation assay in vero cells. Conditions: Chlorocebus sabaeus, read-out: ID50 (the source's name).
Assay [4] has as its system Vero. As to the kind of experiment: Antiviral activity determined by plaque reduction assay of HSV-1 (BWS) in vero cells. Type of assay: functional. Conditions: Chlorocebus sabaeus, read-out: ID50 (the source's name). In outline:
as §1

Assay [5] relates to Mus musculus. As to the kind of experiment: Compound tested for its effect on mean survival time in mice against HSV-1(BWS) at a dose of 100 mg/kg. Type of assay: functional. In outline: (§2)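 Female Swiss-Webster mice of about 20 g were infected intraperitoneally with 5 × 10^4 PFU HSV-1 (BWS). Compound was given intraperitoneally twice daily for 5 consecutive days, starting 3 h postinfection. A saline placebo group served as control. Deaths were recorded for 21 days, and survivors and mean survival time in days were taken at the day-21 endpoint.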

Assay [6] concerns Mus musculus. As to the kind of experiment: Compound tested for its effect on mean survival time in mice against HSV-1(BWS) at a dose of 300 mg/kg. In kind it is functional. In a few lines: as §2
The subject of assay [7] is Mus musculus. The experiment in a line: Antiviral activity in terms of percentage survival at a dose of 100 mg/kg after intraperitoneal inoculation of HSV-1(BWS) in mice (9/10). Type of assay: functional. Conditions: ip. In outline: as §2
Assay [8] has as its system Mus musculus. As to the kind of experiment: Antiviral activity in terms of percentage survival at a dose of 300 mg/kg after intraperitoneal inoculation of HSV-1(BWS) in mice (10/10). Type of assay: functional. Conditions: ip. In a few lines:
as §2

Assay [9] deals with Mus musculus. As to the kind of experiment: Antiviral activity in terms of percentage survival at a dose of 300 mg/kg after intraperitoneal inoculation of HSV-1(BWS) in mice (6/7). Type of assay: functional. The settings on record: ip. In outline: as §2
For assay [10], the system named is Mus musculus. As to the kind of experiment: Antiviral activity in terms of percentage survival at a dose of 100 mg/kg after intraperitoneal inoculation of HSV-1(BWS) in mice (7/10). Type of assay: functional. The settings on record: ip. In outline:
as §2

Values after ≈ are worked out from the molar mass of the structure shown.

For `N.Nc1ncnc2c1ncn2CC(CO)CCP(=O)(O)O` (configuration not stated), the IC50 in assay [1], in assay [2] and in assay [3] was greater than 100 µg/mL throughout.
As for `N.Nc1ccn(CC(CO)CCP(=O)(O)O)c(=O)n1` (configuration not stated), the IC50 in assay [1], in [2] and in assay [3] was greater than 100 µg/mL in each case.
Take `CC(OCn1cnc2c(O)nc(N)nc21)OCP(=O)(O)O` (configuration not stated): the IC50 in [1], in assay [4], in assay [2] and in [3] was greater than 100 µg/mL each time.
Consider `Cc1cn(COCOCP(=O)([O-])[O-])c(=O)[nH]c1=O.[Na+].[Na+]`, for which the IC50 in assay [1], in assay [4], in [2] and in assay [3] was greater than 100 µg/mL each time.
`Nc1nc(O)c2ncn(COC(CO)OCP(=O)([O-])[O-])c2n1.[Na+].[Na+]` (configuration not stated): the IC50 was 0.9 µg/mL in [1], 3.3 µg/mL in assay [4], 8.2 µg/mL in assay [2] and greater than 100 µg/mL in assay [3].
With `Nc1ccn(COCOCP(=O)([O-])[O-])c(=O)n1.[Na+].[Na+]`, the IC50 in assay [1], in assay [4], in assay [2] and in [3] was greater than 100 µg/mL each time.
Regarding `Nc1nc(O)c2ncn(COCOCP(=O)([O-])[O-])c2n1.[Na+].[Na+]`, the IC50 in [1] is 5 µg/mL; in assay [4], 2.6 µg/mL; in assay [2] it was 11 µg/mL; in assay [3] it was greater than 100 µg/mL. In addition, the results for the MST in [5] and in assay [6] were 20.4 days and 21 days, respectively. Moreover, the survival at 100 mg/kg in [7] was 90%. In [8], this compound showed a survival at 300 mg/kg of 100%.
Regarding `Nc1ncnc2c1ncn2COCOCP(=O)([O-])[O-].[Na+].[Na+]`, the IC50 in assay [1], in [4], in [2] and in [3] was greater than 100 µg/mL each time.
For `COC(CO)OCn1cnc2c(O)nc(N)nc21` (configuration not stated), the IC50 in assay [1], in assay [4], in [2] and in assay [3] was greater than 100 µg/mL throughout.
Consider `N.Nc1nc(O)c2ncn(CC(CO)CCP(=O)(O)O)c2n1` (configuration not stated), for which the IC50 in assay [1], in [2] and in assay [3] was greater than 100 µg/mL each time.
On to `Nc1nc2c(ncn2COCCO)c(=O)[nH]1` [ACYCLOVIR], for which the IC50 is 38.4 µg/mL (≈ 171 µM) in assay [1], 0.5 µg/mL (≈ 2.22 µM) in assay [4], 2.4 µg/mL (≈ 10.7 µM) in [2] and greater than 100 µg/mL in [3]. This compound also returned a survival at 300 mg/kg in assay [9] of 86%. In assay [6], the MST is 20 days. The compound also yielded a survival at 100 mg/kg in assay [10] of 70%.
As for `Nc1nc2c(ncn2CCOCP(=O)(O)O)c(=O)[nH]1` [GS-438], the IC50 in assay [1] was found to be 0.04 µg/mL (≈ 0.138 µM); in [4] it was 0.08 µg/mL (≈ 0.277 µM); in assay [2], 0.69 µg/mL (≈ 2.39 µM); in assay [3], 5 µg/mL (≈ 17.3 µM).

The values are drawn from ChEMBL document CHEMBL1125595 (1991).
